Screening results deposited in PubChem by The Scripps Research Institute Molecular Screening Center.
Compounds with a hit are over-represented: about 4.6% of the library has one in this group of screens.
TAAR1 agonist – agonists of human TAAR1; Q96RJ0; CHO RD-HGA16 TAAR1, Fluo-8 calcium fluorescence; vehicle wells 0%, saturating PEA agonist 100%; activation, % at 3 µM; hit rate 0.99% among 360,000; AID 624467;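 active = activation above the mean activation of all test compounds in the run plus 3 SD, cut at about 38% in these data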
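test system = CHO RD-HGA16 cells carrying human TAAR1 plus Gα16 | schedule = 17-24 h seeding, 75 min 37 °C dye, 30 min RT | compound dosing = 3 µM single concentration | control set = DMSO and PEA EC100 | replicates = n 1 | signal = Fluo-8 fluorescence, 5 s baseline then 140 s kinetic read | measure = percent activation vs PEA EC100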
OX1R antag-1 – antagonists of human orexin 1 receptor | hit rate 0.43% among 330,000 | O43613 | CHO/OX1R cells, Fluo-8 calcium fluorescence, orexin A | inhibition, % at 5 µM | AID 434989;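 active = inhibition above its plate's threshold, mean inhibition of all tested compounds on the plate plus 3 SD, cut at about 37% in these data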
OX1R antag-2 – blocks the human orexin 1 receptor | O43613 | OX1R-expressing cells, FRET antagonist read-out | inhibition, % at 6.6 µM | hit rate 1.8% among 330,000; in the data active = inhibition mostly above about 38%, no sharp cut-off; inactive = mostly below about 40%
CHO parental Ca – counter-screen: ATP calcium response change in parental CHO cells; AID 463079; hit rate 0.63% among 330,000; parental CHO-K1, ATP-induced calcium, Fluo-8 fluorescence; inhibition, % at 5.6 µM;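 active = inhibition above that plate's mean sample inhibition plus 3 SD, cut at about 26% in these data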
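Material – parental CHO cells · Reagent – ATP stimulus · Compound – single nominal dose of 5.6 µM per compound · Detection – Fluo-8 fluorescence · Read-out basis – percent inhibition of calcium signal · Controls – ATP-challenged DMSO wells low, unchallenged DMSO wells high · Repeats – no replicates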
TAAR1 antagonist – human TAAR1 antagonism. Q96RJ0. CHO RD-HGA16 TAAR1, Fluo-8 calcium fluorescence, antagonist. inhibition, % at 3 µM. hit rate 1.5% among 360,000;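 active = inhibition above a per-plate cutoff, the mean inhibition of test compounds on that plate plus 3 SD, cut at about 49% in these data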
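Assay system: RD-HGA16 CHO cells with stable hTAAR1 and Gα16 / Reagent: EC80 β-phenethylamine stimulus / Doses: 3 µM, single point / Timing: dye loading 75 min at 37 °C, then 30 min room temperature / Measured by: Fluo-8 intracellular calcium dye fluorescence, real-time kinetic reads / Controls: vehicle wells and EC80 agonist wells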
GPR7 antag – antagonists of human GPR7 (neuropeptides B/W receptor 1). GPR7-expressing cells, fluorescence antagonist assay. P48145. hit rate 1.1% among 290,000. inhibition, % at 4.4 µM; in the data active = inhibition above about 16%, passing the limit was not always enough;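 note: cells stimulated with the agonist NPW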
Target sequence (P48145 whole entry, looked up): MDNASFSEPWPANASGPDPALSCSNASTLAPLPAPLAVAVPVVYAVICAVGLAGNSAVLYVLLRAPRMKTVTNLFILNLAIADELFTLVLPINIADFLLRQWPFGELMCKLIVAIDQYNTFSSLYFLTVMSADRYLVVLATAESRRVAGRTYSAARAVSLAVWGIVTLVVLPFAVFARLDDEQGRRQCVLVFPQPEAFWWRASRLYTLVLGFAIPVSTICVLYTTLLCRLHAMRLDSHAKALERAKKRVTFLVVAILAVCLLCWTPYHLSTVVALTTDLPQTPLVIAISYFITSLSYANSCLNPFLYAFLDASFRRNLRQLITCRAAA
TAAR1 ag confirm – human TAAR1 agonism, confirmed; shares compounds with TAAR1 agonist; CHO RD-HGA16 TAAR1, Fluo-8 calcium fluorescence; scaled: DMSO 0%, maximal phenethylamine 100%; activation, % at 3 µM; hit rate 82% among 2,400; AID 651783;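 active = activation above a cutoff set at the run's mean compound activation plus 3 SD, cut at about 39% in these data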
Ga16 nonsel ag – nonselective agonist in parental cells, TAAR1 agonist counter-screen | CHO-Ga16 parental, Fluo-8 calcium fluorescence; normalized to maximal ATP response, DMSO zero | AID 651787 | shares compounds with TAAR1 agonist | hit rate 50% among 2,400 | activation, % at 3 µM;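 active = activation above the run cutoff, the mean activation over all tested wells plus 3 SD, cut at about 12% in these data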
TAAR1 desens – human TAAR1 agonist that also desensitizes the receptor; AID 651951; CHO RD-HGA16 hTAAR1, Fluo-8 calcium, beta-PEA response inhibition; inhibition, % at 3 µM; hit rate 46% among 2,400; shares compounds with TAAR1 agonist;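 active = inhibition above the run cutoff, the mean inhibition of all test compounds plus 3 SD, cut at about 49% in these data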;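 note: beta-PEA stimulus applied at its EC80; loss of beta-PEA calcium signal after compound pretreatment read as receptor desensitization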
Ga16 nonsel ant – nonselective Ga16 antagonist in TAAR1 agonist counter-screen | shares compounds with TAAR1 agonist | CHO-Ga16 ATP-induced calcium, Fluo-8 fluorescence | inhibition, % at 3 µM | hit rate 39% among 2,400;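 active = inhibition above the plate's mean compound inhibition plus 3 SD, computed per plate, cut at about 22% in these data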
A number is an active result; . = inactive; / = no result shown.

SMILES	TAAR1 agonist	OX1R antag-1	OX1R antag-2	CHO parental Ca	TAAR1 antagonist	GPR7 antag	TAAR1 ag confirm	Ga16 nonsel ag	TAAR1 desens	Ga16 nonsel ant
CCCCCN(C(=O)CCC(=O)OCC(=O)NCCc1ccccc1)c1c(N)n(CCCC)c(=O)[nH]c1=O	.	/	/	/	.	/	/	/	/	/
Cc1cccc(C)c1NC(=O)C(c1ccccc1)N(C)CCc1ccccc1 (configuration not stated)	.	/	/	/	.	/	/	/	/	/
CN(CCc1ccccc1)Cc1nc(-c2cnccn2)no1	52.5	.	.	.	.	.	.	.	.	.
CCOC(=O)[C@]12CCCC=C1N(CCC1=CCCCC1)C(=O)[C@H](CC(=O)NCCc1ccccc1OC)C2	58.2	/	/	/	.	/	74.7	.	60.0	.
COC(=O)C1=C(C)N(Cc2cccc(C(F)(F)F)c2)C(=NCc2cccc(C(F)(F)F)c2)NC1c1ccc(Cl)cc1 (configuration not stated)	.	/	/	/	.	/	/	/	/	/
COc1cccc(C2CC(OCCF)=CC(=O)O2)c1 (configuration not stated)	.	/	/	/	.	/	/	/	/	/
CCOC(=O)C1=CCN(S(=O)(=O)c2ccccc2Br)C1c1ccc(C)cc1 (configuration not stated)	.	/	/	/	.	/	/	/	/	/
COc1ccc(CC(N)c2csc(Nc3nncc4ccccc34)n2)cc1 (configuration not stated)	61.4	/	/	/	.	/	82.3	34.0	52.4	31.8
CC(=O)c1ccc(N2CCN(C(=O)c3ccc(Cn4c(=S)[nH]c5ccc(N6CCOCC6)cc5c4=O)cc3)CC2)cc1	52.9	.	.	.	.	.	.	.	.	.
COc1ccc(-c2cc(C(=O)N/N=C/c3cccnc3)c3ccccc3n2)cc1	.	/	/	/	.	.	/	/	/	/
Cc1cccc(NC2=NCC(=O)N2CCc2ccccc2)c1	86.2	.	.	.	51.2	.	106.2	.	84.7	.
O=C(CSc1nc2[nH]ncc2c(=O)n1-c1ccccc1)c1ccc2c(c1)OCCO2	75	.	.	.	58	.	67	21	50	27
CN1CCN(C(=O)c2cccc(-c3cnc4cnc(-c5ccccc5Oc5ccccc5)cn34)c2)CC1	.	/	/	/	.	/	/	/	/	/
O=C(O)c1ccc(/C=N/Nc2ccc(F)cc2F)cc1	88.3	.	.	.	.	.	43.6	20.7	.	.
FC(F)(F)c1cc(CCN2CCNC[C@H]2Cc2cccc3ccccc23)cc(C(F)(F)F)c1	83.7	.	.	.	95.1	/	50.7	28.4	.	40.0
N#CCCN(Cc1ccccc1)C(CCc1ccccc1)C(=O)NC1CCCCC1 (configuration not stated)	.	/	/	/	.	/	/	/	/	/
Cc1ccc2c(c1)[nH]c1c(=O)n(Cc3ccco3)cnc12	72.9	.	.	.	.	.	101.0	74.0	89.3	65.5
CC(C)NC(=O)Nc1ccc2c(c1)C(=O)N([C@H](C)CO)C[C@H](C)[C@@H](CN(C)Cc1ccc3c(c1)OCO3)OCCCC[C@@H](C)O2	.	/	/	/	.	/	/	/	/	/
CC(C)Nc1nc(Nc2ccc(C#N)cc2)c2sccc2n1	.	/	/	/	.	/	/	/	/	/
N#CC1(Nc2cccc(Br)c2)C(=O)Nc2ccccc21 (configuration not stated)	83.3	.	.	.	.	.	54.4	32.3	51.9	41.7
O=C(COc1ccc2c(c1)OCO2)Nc1ccccc1F	.	.	.	.	.	.	/	/	/	/
O=C(Nc1ccccc1)c1nc[nH]c1C(=O)NCc1ccccc1	.	.	.	.	.	/	/	/	/	/
COC(=O)c1cc2c(c3c4cc(C)ccc4n(S(=O)(=O)c4ccccc4)c13)C(=O)N(Cc1ccc(C(F)(F)F)cc1)C2	.	/	/	/	.	/	/	/	/	/
Cc1cccc(COC[C@H](CC(C)C)N2CCN(C(=O)c3ccc(C(F)(F)F)cc3)CCC2=O)c1	.	/	/	/	.	/	/	/	/	/
COc1ccc2cc(C(c3nnnn3CCc3ccccc3)N3CCCC(C)C3)c(=O)[nH]c2c1 (configuration not stated)	53.9	.	.	.	.	.	58.5	.	.	.
